Measurements reported in ChEMBL document CHEMBL1154295, “Potent and selective steroidal inhibitors of 17beta-hydroxysteroid dehydrogenase type 7, an enzyme that catalyzes the reduction of the key hormones estrone and dihydrotestosterone” (J Med Chem, 2009).
The source made the active and inactive calls. The rule behind the calls is not given here.

Assays:
[1] = target: T1, 3-keto-steroid reductase/17-beta-hydroxysteroid dehydrogenase 7 (Homo sapiens) (UniProt P56937); assay: Inhibition of human 17beta-HSD7 expressed in HEK293 cells assessed as inhibition of reduction of [14C]dihydrotestosterone into [14C]5alpha-androstane-3beta,17beta-diol at 3 uM after 18 hrs; type: cell-based
T1 sequence (whole entry): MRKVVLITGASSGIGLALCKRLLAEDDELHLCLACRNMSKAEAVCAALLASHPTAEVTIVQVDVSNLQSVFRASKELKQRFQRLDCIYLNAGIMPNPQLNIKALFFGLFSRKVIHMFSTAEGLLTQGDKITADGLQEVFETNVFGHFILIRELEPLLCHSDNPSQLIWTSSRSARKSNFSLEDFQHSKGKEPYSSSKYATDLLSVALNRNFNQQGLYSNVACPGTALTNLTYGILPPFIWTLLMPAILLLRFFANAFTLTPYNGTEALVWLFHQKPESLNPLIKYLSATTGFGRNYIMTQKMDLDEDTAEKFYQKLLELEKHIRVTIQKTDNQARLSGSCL
Outline: (§1)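 Intact HEK-293 cells stably overexpressing h17β-HSD7 (pCMV-neo, G-418 selected) were plated at 500 000 cells/well in MEM with 10% fetal calf serum at 37 °C. Fresh medium received 15 000 cpm (~150 nM) [4-14C]-DHT plus ethanolic inhibitor, and cells were incubated 18 h. Steroids were extracted twice with diethyl ether. Assays were done in duplicate.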

[2] = target: T1, 3-keto-steroid reductase/17-beta-hydroxysteroid dehydrogenase 7 (Homo sapiens); assay: Inhibition of human 17beta-HSD7 expressed in HEK293 cells assessed as inhibition of reduction of [14C]dihydrotestosterone into [14C]5alpha-androstane-3beta,17beta-diol at 0.3 uM after 18 hrs; type: cell-based; outline: as §1
[3] = target: T2, 3-keto-steroid reductase/17-beta-hydroxysteroid dehydrogenase 7 (Homo sapiens, UniProt P56937); assay: Inhibition of human 17beta-HSD7 expressed in HEK293 cells assessed as inhibition of reduction of [14C]estrone into [14C]estradiol after 7 hrs; type: cell-based
T2 sequence (P56937 whole entry): T1 sequence (whole entry)
Outline: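 Intact HEK-293 cells stably overexpressing h17β-HSD7 were plated at 500 000 cells/well in MEM/10% FCS at 37 °C. Fresh medium received 15 000 cpm (~150 nM, below Km) [4-14C]-estrone plus ethanolic inhibitor for 7 h. Steroids were extracted with diethyl ether. Screening used two inhibitor concentrations in duplicate or triplicate and is reported as % inhibition of E1→E2.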

[4] = target: T1, 3-keto-steroid reductase/17-beta-hydroxysteroid dehydrogenase 7 (Homo sapiens); conditions: HEK293, at 0.3 µM
[5] = target: T3, 3-oxo-5-alpha-steroid 4-dehydrogenase 2 (Homo sapiens) (UniProt P31213); assay: Inhibition of human 5alpha reductase 2 expressed in HEK293 cells assessed as inhibition of conversion of [14C]4-androstene-3,17-dione to [14C]5R-androstane-3,17-dione at 0.3 uM after 3 hrs; type: cell-based
T3 sequence (whole entry): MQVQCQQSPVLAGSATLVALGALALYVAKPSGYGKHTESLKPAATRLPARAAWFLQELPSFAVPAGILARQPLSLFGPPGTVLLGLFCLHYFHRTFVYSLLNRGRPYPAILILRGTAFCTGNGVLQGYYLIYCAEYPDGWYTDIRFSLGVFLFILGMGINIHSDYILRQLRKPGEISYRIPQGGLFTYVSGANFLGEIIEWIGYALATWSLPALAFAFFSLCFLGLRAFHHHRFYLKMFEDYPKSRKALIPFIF
Outline: (§2)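 Intact HEK-293 cells transfected with pCMV-neo-h5α-reductase type 1 or type 2 were plated at 500 000 cells/well at 37 °C. They were incubated with 15 000 cpm [14C]-Δ4-dione and inhibitor (final 0.3 or 3 μM), in duplicate, for 1 h (type 1) or 3 h (type 2). Steroids were extracted and separated by TLC (toluene/EtOAc 4:1). Radioactivity gave % transformation and % inhibition.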

[6] = target: T4, 3-oxo-5-alpha-steroid 4-dehydrogenase 1 (Homo sapiens) (UniProt P18405); assay: Inhibition of human 5alpha reductase 1 expressed in HEK293 cells assessed as inhibition of conversion of [14C]4-androstene-3,17-dione to [14C]5R-androstane-3,17-dione at 0.3 uM after 1 hr; type: cell-based; outline: as §2
T4 sequence (whole entry): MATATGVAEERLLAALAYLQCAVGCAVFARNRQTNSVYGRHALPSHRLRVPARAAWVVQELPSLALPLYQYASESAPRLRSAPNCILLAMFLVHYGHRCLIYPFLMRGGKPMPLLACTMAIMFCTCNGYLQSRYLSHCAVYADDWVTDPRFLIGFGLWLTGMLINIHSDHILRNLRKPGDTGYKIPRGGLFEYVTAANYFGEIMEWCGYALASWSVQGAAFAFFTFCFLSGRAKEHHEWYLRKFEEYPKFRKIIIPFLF

[7] = system: HEK293; assay: Inhibition of human 17beta-HSD5 expressed in HEK293 cells assessed as inhibition of conversion of [14C]4-androstene-3,17-dione to [14C]testosterone at 0.3 uM after 20 hrs; type: cell-based
Outline: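 Intact HEK-293 cells stably transfected with pCMV-neo-h17β-HSD5 were plated at 500 000 cells/well. They were incubated with 15 000 cpm [4-14C]-Δ4-dione and inhibitor in ethanol (0.3 or 3 μM) for 20 h at 37 °C, 5% CO2, in triplicate. Steroids were then extracted, separated and quantified.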

[8] = target: T5, 17-beta-hydroxysteroid dehydrogenase type 1 (Homo sapiens) (UniProt P14061); assay: Inhibition of human 17beta-HSD1 expressed in HEK293 cells assessed as inhibition of reduction of [14C]estrone into [14C]estradiol at 0.1 uM; type: cell-based
T5 sequence (whole entry): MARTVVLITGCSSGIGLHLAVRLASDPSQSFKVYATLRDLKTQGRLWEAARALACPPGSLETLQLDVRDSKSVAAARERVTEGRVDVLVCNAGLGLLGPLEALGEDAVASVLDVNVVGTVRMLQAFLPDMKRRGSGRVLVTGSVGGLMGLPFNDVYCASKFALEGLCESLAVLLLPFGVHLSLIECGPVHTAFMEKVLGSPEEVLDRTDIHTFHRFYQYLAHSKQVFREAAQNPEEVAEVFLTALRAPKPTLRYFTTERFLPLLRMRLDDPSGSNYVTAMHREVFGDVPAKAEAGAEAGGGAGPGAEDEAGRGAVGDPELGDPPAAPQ
Outline: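 Enzyme source: sonicated HEK-293 cells transfected with the h17β-HSD1 gene. Inhibitor was dissolved in ethanol and tested at final concentrations of 0.1 and 1 μM. The [14C]-E1 to [14C]-E2 assay was run as in an earlier report.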

CCCCCCCCCCN(C=O)C1CC[C@H]2[C@@H]3CC[C@H]4N(C)C(=O)CC[C@]4(C)[C@H]3CC[C@]12C (some centres undefined)
inhibition [1]: 69%
inhibition [2]: 49%
IC50 [3]: 195 nM

CCCCCCCN(CCCC)[C@H]1CC[C@H]2[C@@H]3CC[C@H]4N(C)C(=O)CC[C@]4(C)[C@H]3CC[C@]12C
inhibition [1]: 69%
inhibition [4]: 76%
inhibition [5]: inactive

CC1(C)CC[C@@]2(CC[C@H]3[C@@H]4CC[C@H]5NC(=O)CC[C@]5(C)[C@H]4CC[C@@]32C)OC1=O
inhibition [1]: 69%
inhibition [6]: inactive
inhibition [7]: 90%
inhibition [5]: inactive
inhibition [8]: inactive

CN1C(=O)CC[C@]2(C)[C@H]3CC[C@@]4(C)[C@@H](CC[C@@]45CCC(C)(C)C(=O)O5)[C@@H]3CC[C@@H]12
inhibition [1]: 69%
inhibition [6]: Active
inhibition [7]: 90%
IC50 [3]: 116 nM
inhibition [8]: inactive

CCCCCCCN(C)[C@H]1CC[C@H]2[C@@H]3CC[C@H]4N(C)C(=O)CC[C@]4(C)[C@H]3CC[C@]12C
inhibition [1]: 69%
inhibition [5]: inactive
IC50 [3]: 189 nM
